ChEMBL document CHEMBL1123529, “Analogues of substance P. Peptides containing D-amino acid residues in various positions of substance P and displaying agonist or receptor selective antagonist effects” (1986)
Each block holds one molecule with its values, some of them ahead of it. Where a SMILES comes first, the peptide text is derived from it. [ ]: non-standard residue; d: D form. The star is where a group is joined. Cbz = O=C(OCc1ccccc1)*

How the values were obtained:
[1] = target: Substance-P receptor (Rattus norvegicus) (UniProt P14600); assay: Antagonistic activity against Substance P(6-11) receptor in rat spinal cord at concentration of 5 uM.
Chain of Substance-P receptor (Rattus norvegicus) (P14600 whole entry, looked up): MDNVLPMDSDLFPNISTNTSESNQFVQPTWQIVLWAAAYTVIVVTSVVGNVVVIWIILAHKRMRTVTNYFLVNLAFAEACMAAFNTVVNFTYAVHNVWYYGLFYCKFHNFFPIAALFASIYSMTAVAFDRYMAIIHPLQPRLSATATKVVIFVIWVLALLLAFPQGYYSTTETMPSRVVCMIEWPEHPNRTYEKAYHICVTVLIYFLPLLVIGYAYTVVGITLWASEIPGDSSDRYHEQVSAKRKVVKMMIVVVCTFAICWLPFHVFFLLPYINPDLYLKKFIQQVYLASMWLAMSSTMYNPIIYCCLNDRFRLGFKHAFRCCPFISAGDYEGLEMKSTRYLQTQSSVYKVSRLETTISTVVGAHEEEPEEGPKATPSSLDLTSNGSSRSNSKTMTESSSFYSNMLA

[2] = target: Metabotropic glutamate receptor 3 (Rattus norvegicus) (UniProt P31422); assay: Antagonistic activity against Glutamate receptor in rat spinal cord at concentration of 50 uM.; format: functional, tissue-based
Chain of Metabotropic glutamate receptor 3 (Rattus norvegicus) (P31422 23-879 limits assumed): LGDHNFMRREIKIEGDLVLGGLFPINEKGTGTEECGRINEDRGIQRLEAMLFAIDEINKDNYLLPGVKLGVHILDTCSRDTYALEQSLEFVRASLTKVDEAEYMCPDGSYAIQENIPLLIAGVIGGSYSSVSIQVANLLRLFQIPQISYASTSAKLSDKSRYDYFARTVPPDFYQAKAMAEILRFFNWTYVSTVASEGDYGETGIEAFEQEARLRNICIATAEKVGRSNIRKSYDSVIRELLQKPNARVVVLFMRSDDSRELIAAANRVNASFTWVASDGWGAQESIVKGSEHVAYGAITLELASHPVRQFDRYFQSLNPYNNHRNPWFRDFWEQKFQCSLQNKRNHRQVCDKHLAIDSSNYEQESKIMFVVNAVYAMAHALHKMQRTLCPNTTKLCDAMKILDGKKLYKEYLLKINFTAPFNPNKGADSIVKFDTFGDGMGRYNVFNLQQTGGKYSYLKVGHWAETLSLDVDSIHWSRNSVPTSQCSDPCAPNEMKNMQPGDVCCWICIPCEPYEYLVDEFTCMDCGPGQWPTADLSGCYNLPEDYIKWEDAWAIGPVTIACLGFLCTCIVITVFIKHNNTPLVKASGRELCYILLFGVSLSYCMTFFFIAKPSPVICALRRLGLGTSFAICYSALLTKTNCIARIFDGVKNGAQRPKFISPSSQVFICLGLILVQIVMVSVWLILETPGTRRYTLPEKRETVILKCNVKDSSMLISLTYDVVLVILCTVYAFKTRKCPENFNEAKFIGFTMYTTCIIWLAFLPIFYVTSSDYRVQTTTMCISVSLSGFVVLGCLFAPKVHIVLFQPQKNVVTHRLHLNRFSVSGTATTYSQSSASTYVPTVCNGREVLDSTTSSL
How it was run: (§1)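 Neonatal hemisectioned spinal cord from Wistar rats (Alderley Park strain, 2-7 days old), anaesthetised with intraperitoneal urethane (25% w/v, […]) and then decapitated. Cord superfused with oxygenated medium at 1 mL/min. Agonist (SP, SP(6-11), glutamate or carbachol) applied as 2-mL doses in the superfusate. Antagonist superfused for at least 15 min before agonists were retested. Read-out: % change in ventral root–cord DC potential response amplitude.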

[3] = target: Substance-P receptor (Cavia porcellus) (UniProt P30547); assay: Antagonistic activity against Substance P(6-11) receptor in guinea pig ileum at concentration of 5 uM.; format: functional, tissue-based
Chain of Substance-P receptor (Cavia porcellus) (P30547 whole entry): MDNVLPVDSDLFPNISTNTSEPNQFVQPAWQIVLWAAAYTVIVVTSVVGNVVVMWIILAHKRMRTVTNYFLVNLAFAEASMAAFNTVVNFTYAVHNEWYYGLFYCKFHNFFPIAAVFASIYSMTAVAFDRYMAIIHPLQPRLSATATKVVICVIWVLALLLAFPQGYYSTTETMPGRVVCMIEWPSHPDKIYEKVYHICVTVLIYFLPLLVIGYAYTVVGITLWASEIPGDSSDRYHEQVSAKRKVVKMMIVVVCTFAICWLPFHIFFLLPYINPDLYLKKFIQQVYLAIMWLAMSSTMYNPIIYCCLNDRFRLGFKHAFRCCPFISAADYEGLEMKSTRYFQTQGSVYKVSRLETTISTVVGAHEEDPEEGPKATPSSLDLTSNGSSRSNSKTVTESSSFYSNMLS
How it was run: (§2)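 Distal ileum from Dunkin-Hartley guinea pigs (300-350 g, both sexes) in a Krebs organ bath at 37 °C, gassed with 95% O2/5% CO2. Agonist (SP or SP(6-11)) dose-response curves run on a 3-min cycle with 1-min contact, with and without antagonist. Dose ratio = agonist EC50 with antagonist / EC50 alone. At least two preparations per compound; ratios below 2 taken as insignificant.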

[4] = target: Substance-P receptor (Rattus norvegicus) (UniProt P14600); assay: Antagonistic activity against Substance P receptor in rat spinal cord at concentration of 50 uM.
[5] = target: Substance-P receptor (Rattus norvegicus) (UniProt P14600); assay: Antagonistic activity against Substance P receptor in rat spinal cord at concentration of 5 uM.
[6] = target: Substance-P receptor (Rattus norvegicus) (UniProt P14600); assay: Antagonistic activity against Substance P(6-11) receptor in rat spinal cord at concentration of 50 uM.
[7] = target: Metabotropic glutamate receptor 3 (Rattus norvegicus) (UniProt P31422); assay: Antagonistic activity against Glutamate receptor in spinal rat cord at concentration of 5 uM.; format: functional
How it was run: as §1

[8] = target: Substance-P receptor (Rattus norvegicus) (UniProt P14600); assay: Antagonistic activity against Substance P receptor in rat spinal cord at concentration of 25 uM.
[9] = target: Substance-P receptor (Rattus norvegicus) (UniProt P14600); assay: Antagonistic activity against Substance P(6-11) receptor in rat spinal cord at concentration of 25 uM.
[10] = target: Metabotropic glutamate receptor 3 (Rattus norvegicus) (UniProt P31422); assay: Antagonistic activity against Glutamate receptor in spinal rat cord at concentration of 25 uM.; format: functional
How it was run: as §1

[11] = target: Substance-P receptor (Cavia porcellus) (UniProt P30547); assay: In vitro percent agonist activity in guinea pig ileum.; format: functional, tissue-based
How it was run: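 Distal ileum from Dunkin-Hartley guinea pigs (300-350 g, either sex) in a 5-mL organ bath of Krebs solution at 37 °C, gassed with 95% O2/5% CO2. Dose-response curves were run on a 3-min cycle with 1-min agonist contact and washout. Agonist activity is expressed as a percentage of substance P.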

[12] = In vitro antagonistic activity against Substance P(6-11) in guinea pig ileum at concentration of 10 uM.; format: functional, Cavia porcellus
How it was run: (§3)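 Dose-response curves used a 3-min cycle with 1-min contact and washout, with SP or SP(6-11)-hexapeptide as agonist. Dose ratio is the agonist EC50 with antagonist divided by the EC50 alone. At least two preparations per compound; ratios under 2 were considered insignificant.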

[13] = target: Substance-P receptor (Cavia porcellus) (UniProt P30547); assay: Antagonistic activity against Substance P receptor in guinea pig ileum at concentration of 5 uM.; format: functional, tissue-based
How it was run: as §2

[14] = target: Metabotropic glutamate receptor 3 (Rattus norvegicus) (UniProt P31422); assay: Antagonistic activity against Glutamate receptor in rat spinal cord at concentration of 5 uM.; format: functional, tissue-based
How it was run: as §1

[15] = In vitro antagonistic activity against Substance P on guinea pig ileum at concentration of 10 uM.; format: functional, Cavia porcellus
How it was run: as §3

[16] = target: Substance-P receptor (Cavia porcellus) (UniProt P30547); assay: Antagonistic activity against Substance P(6-11) receptor in guinea pig ileum at concentration of 100 uM.; format: functional, tissue-based
How it was run: as §2

[17] = target: Substance-P receptor (Cavia porcellus) (UniProt P30547); assay: Evaluated in vitro for percent agonist activity in guinea pig ileum (substance P receptor); format: functional, tissue-based
[18] = target: Substance-P receptor (Cavia porcellus) (UniProt P30547); assay: Antagonistic activity against Substance P receptor in guinea pig ileum at concentration of 100 uM.; format: functional, tissue-based
How it was run: as §2

[19] = target: Substance-P receptor (Cavia porcellus) (UniProt P30547); assay: Antagonistic activity against Substance P(6-11) receptor in guinea pig ileum at concentration of 14 uM.; format: functional, tissue-based
How it was run: as §2

[20] = target: Substance-P receptor (Cavia porcellus) (UniProt P30547); assay: Antagonistic activity against Substance P receptor in guinea pig ileum at concentration of 14 uM.; format: functional, tissue-based
How it was run: as §2

[21] = target: Substance-P receptor (Cavia porcellus) (UniProt P30547); assay: Antagonistic activity against Substance P receptor in guinea pig ileum at concentration of 47 uM.; format: functional, tissue-based
How it was run: as §2

[22] = target: Substance-P receptor (Cavia porcellus) (UniProt P30547); assay: Antagonistic activity against Substance P receptor in guinea pig ileum at concentration of 6.4 uM.; format: functional, tissue-based
How it was run: as §2

[23] = target: Substance-P receptor (Cavia porcellus) (UniProt P30547); assay: Antagonistic activity against Substance P(6-11) receptor in guinea pig ileum at concentration of 47 uM.; format: functional, tissue-based
How it was run: as §2

[24] = target: Substance-P receptor (Cavia porcellus) (UniProt P30547); assay: Antagonistic activity against Substance P(6-11) receptor in guinea pig ileum at concentration of 6.4 uM.; format: functional, tissue-based
How it was run: as §2

[25] = target: Metabotropic glutamate receptor 3 (Rattus norvegicus) (UniProt P31422); assay: Antagonistic activity against Glutamate receptor in rat spinal cord at concentration of 25 uM.; format: functional, tissue-based
How it was run: as §1

[26] = target: Substance-P receptor (Rattus norvegicus) (UniProt P14600); assay: Antagonistic activity against Substance P(6-11) receptor in rat spinal cord at concentration of 10 uM.
[27] = target: Metabotropic glutamate receptor 3 (Rattus norvegicus) (UniProt P31422); assay: Antagonistic activity against Glutamate receptor in rat spinal cord at concentration of 10 uM.; format: functional, tissue-based
How it was run: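 Cord superfused with oxygenated medium at 1 mL/min. Agonist (SP, SP(6-11), glutamate or carbachol) applied as 2-mL doses in the superfusate. Antagonist superfused for at least 15 min before agonists were retested. Read-out: % change in ventral root–cord DC potential response amplitude.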

[28] = target: Substance-P receptor (Cavia porcellus) (UniProt P30547); assay: Antagonistic activity against Substance P(6-11) receptor in guinea pig ileum at concentration of 10 uM.; format: functional, tissue-based
How it was run: as §2

[29] = target: Substance-P receptor (Cavia porcellus) (UniProt P30547); assay: Antagonistic activity against Substance P in guinea pig ileum at concentration of 1 uM.; format: functional, tissue-based
How it was run: as §2

[30] = target: Substance-P receptor (Cavia porcellus) (UniProt P30547); assay: Antagonistic activity against Substance P in guinea pig ileum at concentration of 10 uM.; format: functional, tissue-based
How it was run: as §2

[31] = target: Substance-P receptor (Cavia porcellus) (UniProt P30547); assay: Antagonistic activity against Substance P(6-11) receptor in guinea pig ileum at concentration of 1 uM.; format: functional, tissue-based
How it was run: as §2

SP [11]: 0%
Compound: COC(=O)[C@@H](CCSC)NC(=O)[C@H](CC(C)C)NC(=O)[C@@H](Cc1c[nH]c2ccccc12)NC(=O)[C@H](Cc1c[nH]c2ccccc12)NC(=O)[C@@H](Cc1c[nH]c2ccccc12)NC(=O)[C@H](CCC(N)=O)NC(=O)[C@H](CCC(N)=O)NC(=O)[C@@H]1CCCN1C(=O)[C@H](CCCCNC(=O)OCc1ccccc1)NC(=O)[C@@H]1CCCN1C(=O)[C@H](CCCN=C(N)N)NC(=O)OCc1ccccc1

Change in amplitude response [26]: -33%
Change in amplitude response [2]: 11%
Change in amplitude response [4]: 8.3%
SP [17]: 0%
Change in amplitude response [27]: -3%
Change in amplitude response [6]: -75%
Change in amplitude response [9]: -77%
Change in amplitude response [25]: -13%
Activity [28]: 90 dose ratio
Compound: COC(=O)[C@@H](CCSC)NC(=O)[C@H](CC(C)C)NC(=O)CNC(=O)[C@@H](Cc1c[nH]c2ccccc12)NC(=O)[C@@H](Cc1c[nH]c2ccccc12)NC(=O)[C@H](CCC(N)=O)NC(=O)[C@H](CCC(N)=O)NC(=O)[C@@H]1CCCN1C(=O)[C@H](CCCCNC(=O)OCc1ccccc1)NC(=O)[C@@H]1CCCN1C(=O)[C@H](CCCN=C(N)N)NC(=O)OCc1ccccc1 (Cbz-RPK(Cbz)PQQ[dW][dW]GL[dM]-OMe)

Activity [29]: 1.1 dose ratio
Activity [30]: 14.6 dose ratio
SP [17]: 0%
Activity [31]: 1.8 dose ratio
Activity [28]: 18 dose ratio
Compound: CSCC[C@@H](NC(=O)[C@H](CC(C)C)NC(=O)CNC(=O)[C@H](Cc1c[nH]c2ccccc12)NC(=O)[C@@H](Cc1c[nH]c2ccccc12)NC(=O)[C@H](CCC(N)=O)NC(=O)[C@H](CCC(N)=O)NC(=O)[C@@H]1CCCN1C(=O)[C@H](CCCCNC(=O)OCc1ccccc1)NC(=O)[C@@H]1CCCN1C(=O)[C@H](CCCN=C(N)N)NC(=O)OCc1ccccc1)C(=O)O

Second part, the molecule before the results:

Compound: COC(=O)[C@@H](CCSC)NC(=O)[C@H](CC(C)C)NC(=O)[C@@H](Cc1c[nH]c2ccccc12)NC(=O)[C@H](Cc1c[nH]c2ccccc12)NC(=O)[C@@H](Cc1c[nH]c2ccccc12)NC(=O)[C@H](CCC(N)=O)NC(=O)[C@H](CCC(N)=O)NC(=O)[C@@H]1CCCN1C(=O)[C@H](CCCCN)NC(=O)[C@@H]1CCCN1C(=O)[C@@H](N)CCCN=C(N)N
Change in amplitude response [1]: -42%
Change in amplitude response [2]: 27%
Activity [3]: 8.1 dose ratio
Change in amplitude response [4]: -19%
Change in amplitude response [5]: 32%
Change in amplitude response [6]: -87%
Change in amplitude response [7]: -3%
Change in amplitude response [8]: 21%
Change in amplitude response [9]: -87%
Change in amplitude response [10]: 29%

Compound: CSCC[C@@H](NC(=O)[C@H](CC(C)C)NC(=O)[C@@H](Cc1c[nH]c2ccccc12)NC(=O)C(Cc1ccccc1)NC(=O)[C@@H](Cc1c[nH]c2ccccc12)NC(=O)[C@H](CCC(N)=O)NC(=O)[C@H](CCC(N)=O)NC(=O)C1CCCN1C(=O)[C@H](CCCCN)NC(=O)C1CCCN1C(=O)[C@@H](N)CCCN=C(N)N)C(=O)O (stereo in doubt)
Change in amplitude response [1]: -62%
Activity [12]: 4.3 dose ratio
Activity [13]: 6.3 dose ratio
Change in amplitude response [14]: -20%
Activity [3]: 3.4 dose ratio
Change in amplitude response [4]: 16%
Change in amplitude response [5]: 21%
Activity [15]: 5.3 dose ratio
Change in amplitude response [6]: -100%

Compound: COC(=O)[C@@H](CCSC)NC(=O)[C@H](CC(C)C)NC(=O)CNC(=O)[C@H](Cc1c[nH]c2ccccc12)NC(=O)[C@@H](Cc1c[nH]c2ccccc12)NC(=O)[C@H](CCC(N)=O)NC(=O)[C@H](CCC(N)=O)NC(=O)[C@@H]1CCCN1C(=O)[C@H](CCCCN)NC(=O)[C@@H]1CCCN1C(=O)[C@@H](N)CCCN=C(N)N
Activity [16]: < 2 dose ratio
SP [17]: < 0.0001%
Activity [18]: < 2 dose ratio

Compound: COC(=O)[C@@H](CCSC)NC(=O)[C@H](CC(C)C)NC(=O)CNC(=O)[C@H](Cc1ccccc1)NC(=O)[C@H](Cc1ccccc1)NC(=O)[C@@H]1CCCN1C(=O)[C@H]1CCCN1C(=O)[C@@H]1CCCN1C(=O)[C@H](CCCCNC(=O)OCc1ccccc1)NC(=O)[C@@H]1CCCN1C(=O)[C@H](CCCN=C(N)N)NC(=O)OCc1ccccc1
SP [17]: 0.004%
Activity [19]: < 2 dose ratio
Activity [20]: < 2 dose ratio

Compound: CSCC[C@@H](NC(=O)[C@H](CC(C)C)NC(=O)[C@@H](Cc1c[nH]c2ccccc12)NC(=O)[C@H](Cc1c[nH]c2ccccc12)NC(=O)[C@@H](Cc1c[nH]c2ccccc12)NC(=O)[C@H](CCC(N)=O)NC(=O)[C@H](CCC(N)=O)NC(=O)[C@@H]1CCCN1C(=O)[C@H](CCCCN)NC(=O)[C@@H]1CCCN1C(=O)[C@@H](N)CCCN=C(N)N)C(=O)O
Activity [21]: 10.3 dose ratio
SP [17]: 0%
Activity [22]: 3.1 dose ratio
Activity [23]: 16.1 dose ratio
Activity [24]: 2 dose ratio
Change in amplitude response [8]: 30%
Change in amplitude response [9]: -55%
Change in amplitude response [25]: 7%
